Assay outcomes: PubChem, several laboratories
JMJD2C inh = inhibitors of human GASC-1 (JMJD2C) demethylase | Q9H3R0 | GST-JMJD2C(1-420) H3K9me3 demethylation, DELFIA europium | inhibition, % at 2.35 µM | 330,000 compounds, 0.069% hits | AID 2099;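 active = more than half of a compound's replicate wells show inhibition beyond 50%, single wells judged on their own value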;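 note: signal counts dimethyl H3K9 product captured on neutravidin plate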
T cruzi inh = blocks replication of Trypanosoma cruzi | T. cruzi beta-gal in NIH3T3, luminescence, 90 h | inhibition, % (no concentration beside the values) | 300,000 compounds, 1.4% hits | AID 1885;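 active = mean inhibition across valid replicates above about 55%, limit read from the data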;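 note: signal also drops with host cell toxicity which is not excluded here; higher percent means less beta-gal luminescence so fewer parasites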
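Read-out: Parasite load inhibition, % | Test system: Mouse NIH/3T3 fibroblasts infected with β-gal-expressing T. cruzi Tulahuen C4 | Amount: 5,000 cells/well | Medium: DMEM, 2% fetal bovine serum | Signal: GalScreen β-gal luminescence, detergent lysis, 60 min | Timing: 3 h attach, ≥90 h co-culture | Also added: Tulahuen C4 trypomastigotes, 5000/well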
Cardio protect = protects H9c2 cardiomyocytes from peroxide injury | 360,000 compounds, 0.63% hits | protection from H2O2 cell death, % at 20 µM | H2O2 injury protection, ATPLite, 2 h;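 active = compounds giving at least 50% protection of heart cells from peroxide-induced death in the single-dose screen, raw or plate-pattern-corrected value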
pCIP destab = p/CIP protein destabilization. 290,000 compounds, 0.01% hits. AID 1984. decrease of EGFP signal, % at 10 µM. Q05BA5. F442A p/CIP-EGFP cells, EGFP fluorescence, 16 h;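 active = EGFP signal decrease of at least 30% at 10 µM or well 3 SD below plate mean, unless failing retest; inactive = the rest, including hits failing retest or dose response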
PP5 inh = blocks human protein phosphatase 5 activity; P53041; purified PP5c, OMFP substrate fluorescence; AID 1987; inhibition, % at 6.7 µM; 320,000 compounds, 0.18% hits;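 active = inhibition above the campaign's mean inhibition across all tested compounds plus 3 SD, cut at about 9.5% in these data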
Fh CTSL1 inh = cathepsin L1 inhibition, PFM18AAP counter-screen | AID 1906 | inhibition, % at 5.96 µM | recombinant F. hepatica cathepsin L1, Z-Leu-Arg-MCA fluorescence | 300,000 compounds, 0.49% hits;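 active = inhibition above the mean of all tested compounds plus 3 SD, set per screening campaign, cut at about 17% in these data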
Large screens that a line does not name were inactive. Compounds with a hit are over-represented: about 2.4% of the library has one in this group of screens.

O=C(CSc1nnc(C2CC2)n1-c1ccccc1)N1CCNC1=O	none (no result: JMJD2C inh, T cruzi inh, pCIP destab, Fh CTSL1 inh)
N#C/C(=C/c1ccncc1)c1nc2ccccc2c(=O)[nH]1	none
CC(C)(C)c1ccc(OCCn2nc(C(=O)O)c3ccccc3c2=O)cc1	none
O=C(CN1CCC(c2nc3ccccc3s2)CC1)N1CCCCC1	none
CCc1nc2sc3ccccc3c(=O)c2c(=O)n1CCOC	none
O=C(Nc1ccc2nc(-c3cccs3)[nH]c2c1)c1cccs1	Fh CTSL1 inh 16.9
NC(c1ccccc1)c1csc(Nc2cc(Oc3ccccc3)ncn2)n1 (configuration not stated)	none (no result: JMJD2C inh, T cruzi inh, pCIP destab, PP5 inh, Fh CTSL1 inh)
CN(C(=S)NC(=O)c1ccccc1Br)C1CCCCC1	none
O=C(NCC1CCCN(Cc2cccc(C(F)(F)F)c2)C1)c1ccc(F)cc1 (configuration not stated)	T cruzi inh 57
Cc1nn(Cc2ccc(Cl)c(Cl)c2)c(C)c1NC(=O)c1cc(-c2ccc3c(c2)OCO3)on1	T cruzi inh inconclusive
Cc1cc(C)c(N2C(=O)CC(Sc3ccccc3N)C2=O)c(C)c1 (configuration not stated)	none (no result: JMJD2C inh, T cruzi inh, pCIP destab, PP5 inh, Fh CTSL1 inh)
CNC(=O)C1(C(F)(F)F)C/C(=C\CCO)CCCO1 (configuration not stated)	Fh CTSL1 inh 18
COc1ccc(C(=O)N2CCCC(CNC(=O)c3ccc(F)cc3)C2)cc1OC (configuration not stated)	none
C=CS(=O)(=O)N(Cc1ccc(Cl)c(Cl)c1)C[C@@H](O)CO	none (no result: JMJD2C inh, T cruzi inh, pCIP destab, PP5 inh, Fh CTSL1 inh)
N#Cc1c(-c2ccc(F)cc2)c(-c2ccc(F)cc2)nn(CCO)c1=O	none (no result: JMJD2C inh, T cruzi inh, pCIP destab, PP5 inh, Fh CTSL1 inh)
Cc1cc(OCC(O)CN2CCN(c3ccccn3)CC2)cc(C)c1Cl (configuration not stated)	none
CCCOc1ccc(-c2c(C(=O)N/N=C(\C)c3ccncc3)nnn2-c2nonc2N)cc1	none
O=[N+]([O-])c1ccc(/C=C/c2ccncc2)cc1	T cruzi inh 65
O=[N+]([O-])c1ccc(Sc2nc3ccccc3o2)c([N+](=O)[O-])c1	T cruzi inh 54.7
O=C(Nc1nc(-c2ccccn2)cs1)c1ccc(F)c(S(=O)(=O)N2CCOCC2)c1	Cardio protect 65.1 (no result: T cruzi inh, pCIP destab, Fh CTSL1 inh)
COc1cc(Cl)cc(/C=C/c2ccc3cccc(O)c3n2)c1OC	Cardio protect 57
CCCN1CCN(C(=O)CCc2nnc3ccc(N4CCN(c5cccc(OC)c5)CC4)nn23)CC1	Cardio protect 55.2
COC(=O)c1ccc2c(c1)C(C)(C)C(/C=C/c1ccccc1O)=[N+]2C	T cruzi inh 74
O=C(CCS(=O)(=O)c1ccc(F)cc1)Nc1nc(-c2ccccn2)cs1	none
COc1ccc(CNc2oc(COc3ccc(Cl)cc3)nc2C#N)cc1	T cruzi inh 66.3
O=C(c1cc(C2CCCCN2S(=O)(=O)c2cccs2)on1)N1CCOCC1 (configuration not stated)	none (no result: JMJD2C inh, T cruzi inh, pCIP destab, PP5 inh, Fh CTSL1 inh)
COc1ccc(-c2csc3ncnc(N4CCN(S(=O)(=O)c5cccc(Br)c5)CC4)c23)cc1	T cruzi inh 62 (no result: pCIP destab)
CCOc1ccc(CN(C)CC(=O)Nc2cc(OC)c([N+](=O)[O-])cc2C)cc1	T cruzi inh 58.8
Cc1ccc(Nc2ccc([N+](=O)[O-])nc2[N+](=O)[O-])cc1	T cruzi inh 62.4
O=C(NCc1ccco1)C(c1ccccc1)N(C(=O)Cc1cccs1)c1ccccc1F (configuration not stated)	Cardio protect 75.0
Nc1ccc(Cl)c(S(=O)(=O)Nc2ccc(Cl)cc2)c1	T cruzi inh 64.0
CCOC(=O)N1CCN(S(=O)(=O)c2ccc(C(=O)N(CCCN(C)C)c3nc4ccc(OC)cc4s3)cc2)CC1	none
C[C@@H]1OC(C2CCCCC2)N(C)[C@H]2C[C@H]3c4[nH]c5ccccc5c4CCN3C[C@@H]12 (some centres not stated)	none (no result: JMJD2C inh, T cruzi inh, pCIP destab, PP5 inh, Fh CTSL1 inh)
CN(C)CCCn1c(=O)n(Cc2ccco2)c(=O)c2c3c(sc21)CCCCC3	none
COc1ccc(C(=O)N2CCN(C)C(=O)[C@@H]2C)cc1OC1CCN(C(C)C)CC1	none
COc1ccc(C(=O)Nc2ccc3c(c2)OCO3)cc1S(=O)(=O)N1CCOCC1	none (no result: JMJD2C inh, T cruzi inh, pCIP destab, PP5 inh, Fh CTSL1 inh)
Cc1cc(C)c(CN2CCCC(CNC(=O)c3ccc(F)cc3)C2)c(-n2cccn2)c1 (configuration not stated)	none
COc1cc(C(=O)N/N=C/c2ccc(OC(=O)c3ccccc3Cl)c(OC)c2)ccc1O	Cardio protect 65.8 (no result: PP5 inh, Fh CTSL1 inh)
